Laboratory results from ChEMBL document CHEMBL3769360, “Phthalimido-thiazoles as building blocks and their effects on the growth and morphology of Trypanosoma cruzi” (Eur J Med Chem, 2016).
Calls of active or inactive are those of the source.

Columns and labels:
[1] = Cytotoxicity against BALB/c mouse splenocytes assessed as highest non-toxic concentration causing >90 % incorporation of [3H]-thymidine after 24 hrs by beta counting method; type: cell-based, Splenocyte; settings: read-out: MNTD90
Procedure, shortened: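 BALB/c mouse splenocytes at 5 × 10^6 cells/well in RPMI-1640 with 10% inactivated FBS. Compounds were dissolved in DMSO (10 mg/mL stock) and serially diluted to 1.0, 5.0, 10, 25, 50 and 100 (final), in triplicate. Controls were saponin and medium with DMSO. 3H-thymidine was added, then 24 h at 37 °C, 5% CO2, and beta counting. Untreated = 100%; >90% incorporation counted as nontoxic.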

Trypanosoma cruzi [2] = experiment: Trypanocidal activity against epimastigote form of Trypanosoma cruzi Dm28c after 11 days by neubauer chamber method; type: functional; settings: 264 h
Trypanosoma cruzi [3] = experiment: Trypanocidal activity against trypamostigote form of Trypanosoma cruzi Y infected in African green monkey Vero cells after 24 hrs by neubauer chamber method; type: functional, organism-based
Procedure, shortened: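 Y strain trypomastigotes harvested from Vero cell supernatants, 4 × 10^5 cells/well, compounds in triplicate, benznidazole as positive control. Incubated 24 h at 37 °C, 5% CO2. Motile parasites counted in a Neubauer chamber; untreated wells = 100%. IC50 by nonlinear regression over at least seven concentrations.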

[4] = Selectivity index, ratio of MNTD90 for cytotoxicity against BALB/c mouse splenocytes to IC50 for trypamostigote form of Trypanosoma cruzi Y infected in African green monkey Vero cells; type: toxicity, cell-based; settings: read-out: Selectivity Index
Trypanosoma cruzi [5] = experiment: Induction of ultrastructural changes in trypamostigote form of Trypanosoma cruzi Y assessed as blebs in flagellum at IC50 after 24 hrs by scanning electron microscopic analysis; type: functional, organism-based
Procedure, shortened: (§1)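 Trypomastigotes cultured 24 h in RPMI 1640 (pH 7.5, 20 mM HEPES, 10% FBS, penicillin/streptomycin) with compound at two concentrations (1× and 2×). Washed in PBS and fixed in glutaraldehyde/formaldehyde in 0.1 M cacodylate pH 6.8, then OsO4 postfixed. Dehydrated in graded ethanol, CO2 critical-point dried, gold-coated and examined by SEM against untreated controls.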

Trypanosoma cruzi [6] = experiment: Induction of ultrastructural changes in trypamostigote form of Trypanosoma cruzi Y assessed as shortening of flagellum at 2 times IC50 after 24 hrs by scanning electron microscopic analysis; type: functional, organism-based; procedure, shortened: as §1
Trypanosoma cruzi [7] = experiment: Antitrypanosomal activity against trypamostigote form of Trypanosoma cruzi Y assessed as decrease in number of parasites after 24 hrs by scanning electron microscopic analysis; type: functional, organism-based; procedure, shortened: as §1
Trypanosoma cruzi [8] = experiment: Induction of ultrastructural changes in trypamostigote form of Trypanosoma cruzi Y assessed as alterations in reservosome at IC50 after 24 hrs by uranyl acetate/lead citrate staining based transmission electron microscopic analysis; type: functional, organism-based
Procedure, shortened: (§2)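 Trypomastigotes exposed for 24 h in RPMI 1640 (pH 7.5, 20 mM HEPES, 10% FBS, antibiotics) with compound at 1× or 2× the set concentration. Fixed in 2.5% glutaraldehyde, 4% formaldehyde, 0.1 M cacodylate pH 6.8, postfixed in 2% OsO4. Acetone-dehydrated, epon-embedded, sections stained with uranyl acetate/lead citrate and examined by TEM against untreated parasites.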

Trypanosoma cruzi [9] = experiment: Induction of ultrastructural changes in trypamostigote form of Trypanosoma cruzi Y assessed as intense cytoplasmic vacuolization at IC50 after 24 hrs by uranyl acetate/lead citrate staining based transmission electron microscopic analysis; type: functional, organism-based; procedure, shortened: as §2
Trypanosoma cruzi [10] = experiment: Induction of ultrastructural changes in trypamostigote form of Trypanosoma cruzi Y assessed as abnormal chromatin condensation at IC50 after 24 hrs by uranyl acetate/lead citrate staining based transmission electron microscopic analysis; type: functional, organism-based; procedure, shortened: as §2
Trypanosoma cruzi [11] = experiment: Induction of ultrastructural changes in trypamostigote form of Trypanosoma cruzi Y assessed as swelling of mitochondria at IC50 after 24 hrs by uranyl acetate/lead citrate staining based transmission electron microscopic analysis; type: functional, organism-based; procedure, shortened: as §2
Trypanosoma cruzi [12] = experiment: Induction of ultrastructural changes in trypamostigote form of Trypanosoma cruzi Y assessed as loss of cytoplasmic material at IC50 after 24 hrs by uranyl acetate/lead citrate staining based transmission electron microscopic analysis; type: functional, organism-based; procedure, shortened: as §2
Trypanosoma cruzi [13] = experiment: Induction of ultrastructural changes in trypamostigote form of Trypanosoma cruzi Y assessed as alterations in reservosome at 2 times IC50 after 24 hrs by uranyl acetate/lead citrate staining based transmission electron microscopic analysis; type: functional, organism-based; procedure, shortened: as §2
Trypanosoma cruzi [14] = experiment: Induction of ultrastructural changes in trypamostigote form of Trypanosoma cruzi Y assessed as intense cytoplasmic vacuolization at 2 times IC50 after 24 hrs by uranyl acetate/lead citrate staining based transmission electron microscopic analysis; type: functional, organism-based; procedure, shortened: as §2
Trypanosoma cruzi [15] = experiment: Induction of ultrastructural changes in trypamostigote form of Trypanosoma cruzi Y assessed as abnormal chromatin condensation at 2 times IC50 after 24 hrs by uranyl acetate/lead citrate staining based transmission electron microscopic analysis; type: functional, organism-based; procedure, shortened: as §2
Trypanosoma cruzi [16] = experiment: Induction of apoptosis in trypamostigote form of Trypanosoma cruzi Y assessed as necrotic cells after 24 hrs by Annexin V-FITC/propidium iodide staining based flow cytometry; type: functional, organism-based
Procedure, shortened: (§3)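 Trypomastigotes (1 × 10^7) incubated 24 h at 37 °C with or without compound. Then labelled with annexin V-FITC and propidium iodide using a kit per the manufacturer's instructions and analysed by flow cytometry. Two independent experiments, each concentration in duplicate; comparison against untreated cells.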

Trypanosoma cruzi [17] = experiment: Induction of ultrastructural changes in trypamostigote form of Trypanosoma cruzi Y assessed as dilated endoplasmic reticulum at 2 times IC50 after 24 hrs by uranyl acetate/lead citrate staining based transmission electron microscopic analysis; type: functional, organism-based; procedure, shortened: as §2
Trypanosoma cruzi [18] = experiment: Induction of ultrastructural changes in trypamostigote form of Trypanosoma cruzi Y assessed as swelling of kinetoplast at 2 times IC50 after 24 hrs by uranyl acetate/lead citrate staining based transmission electron microscopic analysis; type: functional, organism-based; procedure, shortened: as §2
Trypanosoma cruzi [19] = experiment: Induction of apoptosis in trypamostigote form of Trypanosoma cruzi Y assessed as late apoptotic cells after 24 hrs by Annexin V-FITC/propidium iodide staining based flow cytometry; type: functional, organism-based; procedure, shortened: as §3
Trypanosoma cruzi [20] = experiment: Induction of apoptosis in trypamostigote form of Trypanosoma cruzi Y assessed as early apoptotic cells after 24 hrs by Annexin V-FITC/propidium iodide staining based flow cytometry; type: functional, organism-based; procedure, shortened: as §3
Trypanosoma cruzi [21] = experiment: Induction of apoptosis in trypamostigote form of Trypanosoma cruzi Y assessed as necrotic cells at 25 uM after 24 hrs by Annexin V-FITC/propidium iodide staining based flow cytometry relative to untreated control; type: functional; procedure, shortened: as §3
Trypanosoma cruzi [22] = experiment: Induction of apoptosis in trypamostigote form of Trypanosoma cruzi Y assessed as late apoptotic cells at 25 uM after 24 hrs by Annexin V-FITC/propidium iodide staining based flow cytometry relative to untreated control; type: functional; procedure, shortened: as §3
Trypanosoma cruzi [23] = experiment: Induction of apoptosis in trypamostigote form of Trypanosoma cruzi Y assessed as necrotic cells at 5 uM after 24 hrs by Annexin V-FITC/propidium iodide staining based flow cytometry; type: functional, organism-based; procedure, shortened: as §3
Trypanosoma cruzi [24] = experiment: Induction of apoptosis in trypamostigote form of Trypanosoma cruzi Y assessed as late apoptotic cells at 5 uM after 24 hrs by Annexin V-FITC/propidium iodide staining based flow cytometry; type: functional, organism-based; procedure, shortened: as §3
Trypanosoma cruzi [25] = experiment: Induction of apoptosis in trypamostigote form of Trypanosoma cruzi Y assessed as early apoptotic cells at 5 and 25 uM after 24 hrs by Annexin V-FITC/propidium iodide staining based flow cytometry; type: functional, organism-based; procedure, shortened: as §3

O=C1c2ccccc2C(=O)N1C/C=N/N=c1\scc(-c2cccc([N+](=O)[O-])c2)n1-c1ccccc1
6 µM: IC50 (Trypanosoma cruzi [2])
active: Activity (Trypanosoma cruzi [5]) | Activity (Trypanosoma cruzi [6]) | Activity (Trypanosoma cruzi [7]) Dose-dependent effect | Activity (Trypanosoma cruzi [8]) | Activity (Trypanosoma cruzi [9]) | Activity (Trypanosoma cruzi [10]) | Activity (Trypanosoma cruzi [11]) | Activity (Trypanosoma cruzi [12]) | Activity (Trypanosoma cruzi [13]) | Activity (Trypanosoma cruzi [14]) | Activity (Trypanosoma cruzi [15]) | Activity (Trypanosoma cruzi [16]) Dose-dependent effect | Activity (Trypanosoma cruzi [17]) | Activity (Trypanosoma cruzi [18]) | Activity (Trypanosoma cruzi [19]) Dose-dependent effect
11%: Activity (Trypanosoma cruzi [21]) | Activity (Trypanosoma cruzi [22])
0.9 µM: IC50 (Trypanosoma cruzi [3])
inactive: Activity (Trypanosoma cruzi [20]) | Activity (Trypanosoma cruzi [23]) | Activity (Trypanosoma cruzi [24]) | Activity (Trypanosoma cruzi [25])
103 µM: MNTC at 24 h [1]
115: selectivity ratio [4]
